Rows were chosen to be rich in hits. Some 12% of all compounds tested hit in one or more screens of this group.
Dynein transport – dynein cargo transport inhibition; 3617.4 mouse cells, GR-EGFP nuclear translocation imaging; test concentration mostly 20 µM; stimulated with dexamethasone, 1 µM; active compounds read low; z-score, hits read low; hit rate 0.47% among 220,000; AID 1381;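 active = plate z-score of nuclear minus cytoplasmic receptor signal below a set negative limit, without overly bright fluorescence or cell loss, cut at about -3.5 in these data, passing the limit was not always enough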;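 note: z-score of nuclear minus cytoplasmic ring GR-EGFP intensity difference per well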
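Buffer or medium: tetracycline-free induction medium containing charcoal-stripped FBS / Reagent: dexamethasone agonist, 1.0 µM final, for 30 min / Technique: automated 10x imaging of fixed Hoechst-stained cells / Times: induction 48 h, compound 1 h, agonist 30 min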
L major viab – reduces viability of Leishmania major promastigotes; resazurin fluorescence viability; inhibition, % at 10 µM; hit rate 9% among 200,000; AID 1063; in the data active = inhibition above about 50%;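 note: promastigotes grown with compound for 44 hours at 28 °C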
MT stabilizer – stabilizes microtubules in HeLa cells; AID 2205; % tubulin-high responders, % at 10 µM; HeLa tubulin immunostaining HCS, 24 h; share of cells brighter than vehicle mean+2SD; hit rate 0.83% among 200,000;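 active = plate Z-score above 3 for both tubulin-high and condensed-nucleus cell shares, with cell loss under 80%, at 10 µM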;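 note: anti alpha tubulin signal scored within the nucleus-defined area of each cell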
Autophagy HCS – autophagy modulation, high-content screen; MEF GFP-LC3 puncta imaging; test concentration mostly 10 µM; calls only at 10 µM (by protocol); hit rate 0.98% among 190,000; AID 463193;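 active = percentage of spot-positive cells more than 3 SD above its plate mean, without a fluorescence outlier flag or 80% toxicity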;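 note: spot-positive cell cutoff set from DMSO-treated cells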
CHOP inh – inhibitors of CHOP induction in ER stress response; CHO-K1 CHOP-promoter luciferase, tunicamycin-induced, 15-18 h; inhibition, % at 10 µM; hit rate 3.8% among 220,000; AID 2732;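 active = compounds that reduced the stress-induced luciferase reporter signal by more than about 70% of percent inhibition, limit read from the data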;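 note: 0% = tunicamycin plus vehicle and 100% = wells without tunicamycin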
b-catenin transl – modulators of beta-catenin nuclear translocation; AID 1665; hit rate 0.3% among 190,000; HeLa beta-catenin nuclear translocation, immunofluorescence imaging; nuclear translocation activity, % at 5 µM;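 active = nuclear translocation activity above 50% at 5 µM, with a well cell count of 50 or more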;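 note: per-cell ratio of nuclear to cytoplasmic median beta-catenin stain intensity; plate controls were DMSO negative control for no effect and GSK-3 inhibitor IX positive control for full effect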
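Read-out: Nuclear/cytoplasmic beta-catenin signal ratio, % activation | Assay system: Human HeLa cell line | Times: 24 h compound exposure at 37°C, 5% CO2 | Signal: Fluorescence imaging of beta-catenin antibody stain plus DAPI | Dosing: 5 µM primary, 0.02–20 µM confirmation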
Active calls of the source: *.

What do the screens show for `O=C(Nc1ccccc1)Nc1ccccc1C(=O)NCCCN1CCOCC1`?
Dynein transport: -0.083; CHOP inh: 3; b-catenin transl: -2

How did CC(C)CNC(=O)c1cccc(NC(=O)c2ccco2)c1 do in these assays?
Dynein transport: -0.46; L major viab: 79*; MT stabilizer: 2; Autophagy HCS: inactive; CHOP inh: 21; b-catenin transl: -4

What do the screens show for `Cc1ccc(-c2noc(CCC(=O)NCCN3CCc4ccccc4C3)n2)cc1`?
Dynein transport: 0.61; L major viab: 0; MT stabilizer: 5; Autophagy HCS: inactive; CHOP inh: 22; b-catenin transl: -6

How did CCN(CC)S(=O)(=O)c1cccc(C(=O)N[C@H](C(=O)OCC(N)=O)C(C)C)c1 do in these assays?
Dynein transport: -0.46; L major viab: 1; MT stabilizer: 2; Autophagy HCS: inactive; CHOP inh: 0; b-catenin transl: -6

Results for Nc1nc(N)c2c(n1)CCCC2 ?
Dynein transport: -0.49; CHOP inh: 7; b-catenin transl: -1

What do the screens show for `CCOC(=O)N1CCN(/C=C(\C#N)c2nc3ccccc3s2)CC1`?
Dynein transport: -3.3; L major viab: 7; MT stabilizer: 4; Autophagy HCS: active; CHOP inh: -12; b-catenin transl: -5

Results for Cc1sc2nc(CSc3cccc(C(F)(F)F)c3)[nH]c(=O)c2c1C ?
Dynein transport: -0.37; L major viab: -5; MT stabilizer: 3; Autophagy HCS: inactive; CHOP inh: 73*; b-catenin transl: 0

What do the screens show for `COc1ccc2c(c1)C=C(CN1CCC(CO)(CCc3ccccc3)CC1)CO2`?
Dynein transport: -0.49; L major viab: 21; MT stabilizer: 2; Autophagy HCS: inactive; CHOP inh: 15; b-catenin transl: 0

What do the screens show for `Cc1onc(-c2ccc(Cl)cc2Cl)c1-c1csc(N/N=C/c2ccccc2)n1`?
Dynein transport: -0.24; CHOP inh: -22; b-catenin transl: -3

How did O=C(O)c1sc2cc(C(F)(F)F)cnc2c1-c1ccccc1 do in these assays?
Dynein transport: 0.26; L major viab: -6; MT stabilizer: 2; Autophagy HCS: inactive; CHOP inh: -9

How did Oc1cc2c(cc1C(c1ccc(Br)cc1)N1CCCC1)OCO2 (stereo unspecified) do in these assays?
Dynein transport: -1.8; L major viab: 73*; MT stabilizer: 2; Autophagy HCS: inactive; CHOP inh: -66; b-catenin transl: -2

What do the screens show for `O=C(Cn1c(O)c(/C=C2\C=Nc3ccccc32)sc1=O)N1CCOCC1`?
Dynein transport: -0.36; L major viab: -3; MT stabilizer: 3; Autophagy HCS: inactive; CHOP inh: 14; b-catenin transl: 0

Results for CCC(C)(C)n1nnnc1C(c1ccc2ncccc2c1)N1CCN(Cc2ccc3c(c2)OCO3)CC1 (stereo unspecified) ?
Dynein transport: 0.18; L major viab: 99*; MT stabilizer: 3; Autophagy HCS: inactive; CHOP inh: 40; b-catenin transl: -6

How did CCc1ccc(-c2cc(C(F)(F)F)n3nc(C(=O)Nc4c(C)nn(Cc5ccccc5Cl)c4C)cc3n2)s1 do in these assays?
Dynein transport: 0.45; L major viab: 20; MT stabilizer: 2; Autophagy HCS: active; CHOP inh: 36; b-catenin transl: 0

Results for O=C(CNS(=O)(=O)c1ccc(Br)cc1)N1CCN(c2ccc(F)cc2)CC1 ?
Dynein transport: 0.92; L major viab: 2; MT stabilizer: 4; Autophagy HCS: inactive; CHOP inh: 39; b-catenin transl: -3

Results for CCOc1ccc(OCCOCCN2CCc3ccccc3C2)cc1 ?
Dynein transport: 1.5; L major viab: 91*; MT stabilizer: 2; Autophagy HCS: inactive; CHOP inh: 15; b-catenin transl: -1

How did Cc1cccc(N2CCN(C(=O)c3cc4n(n3)C(C(F)(F)F)CC(c3ccco3)N4)CC2)c1C (stereo unspecified) do in these assays?
Dynein transport: -0.73; L major viab: 67*; MT stabilizer: 7; Autophagy HCS: inactive; CHOP inh: 4; b-catenin transl: -2

How did CC1=CC=CC2=NC(=O)CC(C)(C(=O)N(CC(=O)NC3CCCC3)c3ccccc3C)N12 (stereo unspecified) do in these assays?
Dynein transport: 0.12; L major viab: 80*; MT stabilizer: 3; Autophagy HCS: inactive; CHOP inh: 42; b-catenin transl: 0

How did Cc1ccc2cc(C#N)c(SCc3nnc(-c4ccccc4[N+](=O)[O-])o3)nc2c1 do in these assays?
Dynein transport: 0.09; L major viab: 33; MT stabilizer: 8; Autophagy HCS: active; CHOP inh: 4; b-catenin transl: 0

What do the screens show for `COc1ccc2[nH]cc(/C=C/C(=O)c3ccccc3)c2c1`?
Dynein transport: -1.1; CHOP inh: -4; b-catenin transl: 21

How did CCOCCCNC(=S)N1CCC(NC(=O)c2ccco2)CC1 do in these assays?
Dynein transport: -0.78; L major viab: -4; MT stabilizer: 3; Autophagy HCS: inactive; CHOP inh: -9; b-catenin transl: 1

What do the screens show for `CCn1cc([N+](=O)[O-])c(C(=O)Nc2ccc3c(c2)OCCO3)n1`?
Dynein transport: -0.57; L major viab: 1; MT stabilizer: 2; Autophagy HCS: inactive; CHOP inh: -3; b-catenin transl: -2

Results for COc1ccc(-n2c(Cc3cccn3C)nnc2SCC(=O)Nc2ccc(Cl)cc2)cc1 ?
Dynein transport: 0.089; L major viab: 23; MT stabilizer: 2; CHOP inh: 71*; b-catenin transl: 2

What do the screens show for `CN(C(=O)COC(=O)c1cc([N+](=O)[O-])ccc1Sc1ccccc1)C1CCS(=O)(=O)C1` (stereo unspecified)?
Dynein transport: -0.68; L major viab: 100*; MT stabilizer: 4; Autophagy HCS: inactive; CHOP inh: -8; b-catenin transl: 1

Results for CC(C)(C)NC(=O)NC(=O)CSc1cccc(C(F)(F)F)c1 ?
Dynein transport: -0.66; L major viab: -5; MT stabilizer: 4; Autophagy HCS: inactive; CHOP inh: 90*; b-catenin transl: -1

Results for O=C(NCc1ccc2c(c1)OCO2)C1CC(c2ccc(Cl)cc2)=NO1 (stereo unspecified) ?
Dynein transport: -0.14; L major viab: -2; MT stabilizer: 3; Autophagy HCS: inactive; CHOP inh: 21; b-catenin transl: 2

What do the screens show for `COc1cccc(OC)c1C(=O)Nc1cccnc1`?
Dynein transport: 0.38; L major viab: -7; MT stabilizer: 4; Autophagy HCS: inactive; CHOP inh: -1; b-catenin transl: -1

How did O=C(CN1CCN(Cc2cccc(Cl)c2)C1=O)NCc1ccccn1 do in these assays?
Dynein transport: 0.24; L major viab: -5; MT stabilizer: 2; Autophagy HCS: inactive; CHOP inh: 9

What do the screens show for `O=C(NC(=S)Nc1ccc(Oc2ccccc2)cc1)c1ccc(Cl)cc1`?
Dynein transport: -0.35; L major viab: 0; MT stabilizer: 2; Autophagy HCS: inactive; CHOP inh: 59; b-catenin transl: -1
